# Measured values of several laboratories.
# Protocols differ between the studies behind these lines.
# Effect on: enzyme activity
# Mode: inhibitor
# PARP10: Protein mono-ADP-ribosyltransferase PARP10 (PARP10, Homo sapiens, UniProt Q53GL7)
# HDAC1: Histone deacetylase 1 (HDAC1, Homo sapiens, UniProt Q13547)
SMILES,target,assay,IC50 [nM]
Nc1nc2c(ncn2[C@H]2CC[C@@H](COP(=O)(O)OP(=O)(O)OP(=O)(O)O)O2)c(=O)[nH]1,"TERT (Tribolium castaneum, UniProt Q0QHL8)",fluorescence,550
Cc1ccccc1Cn1nnc2c3ccc(F)cc3c(=O)[nH]c21,PARP10,,> 10000
O=C(O[C@@H]1COC(=O)c2cc(O)c(O)c(O)c2-c2c(cc(O)c(O)c2O)C(=O)O[C@H]1[C@@H]1OC(=O)c2cc(O)c(O)c(O)c2-c2c(O)c(O)c(O)c3c2C(=O)O[C@H]1[C@@H]3O)c1cc(O)c(O)c(O)c1,"Seed linoleate 13S-lipoxygenase-1 (Glycine max, UniProt P08170)",,36200
O=C(NO)c1ccc(Cn2cnc3c(Nc4ccc(F)c(Cl)c4)ncnc32)cc1,HDAC1,fluorescence,341
Cc1ccc(Cn2cc(-c3ccccc3C(N)=O)nn2)cc1,PARP10,,> 10000
O=C(CCCCc1ccc(CO)cc1)C(F)(F)C(F)(F)F,"Cytosolic phospholipase A2 (PLA2G4A, Homo sapiens, UniProt P47712)",,121000
NC/C(=C\F)COc1cccc(Cn2c(=S)[nH]c(=O)c3[nH]cnc32)c1,"Protein-lysine 6-oxidase (Homo sapiens, UniProt P28300)",,> 30000
COc1ccc(N(Cc2nc(-c3ccc(Cl)cc3)cs2)C(=O)CCCCCC(=O)NO)cc1,HDAC1,,1.7
CCCCn1c(=O)c2cc(F)ccc2c2nnn(Cc3ccc(C)cc3)c21,PARP10,,> 10000
O=C1CC[C@H](N2Cc3cc(N4CCN(CC5CCN(c6ccc([C@@H]7c8ccc(O)cc8CC[C@@H]7c7ccccc7)cc6)CC5)CC4)ccc3C2=O)C(=O)N1,"ATP-dependent translocase ABCB1 (ABCB1, Homo sapiens, UniProt P08183)",,900
Nc1cnccc1Nc1ccc(Cl)c(Cl)c1,"Uracil-DNA glycosylase (UNG, Homo sapiens, UniProt P13051)",,> 100000
CC(C)COc1ccc(N(Cc2nc(-c3ccccc3)cs2)C(=O)CCCCCC(=O)NO)cc1,HDAC1,,2.6
O=c1[nH]c2c(nnn2-c2ccccc2)c2ccc(F)cc12,PARP10,,> 10000
COc1ccc(N(Cc2nc(-c3ccc(F)cc3)cs2)C(=O)CCCCCC(=O)NO)cc1,HDAC1,,0.9
COc1ccc(Nc2ncnc3c2ncn3Cc2ccc(C(=O)NO)cc2)cc1,HDAC1,fluorescence,260
COc1ccc(N(Cc2csc(-c3ccccc3Br)n2)C(=O)CCCCCC(=O)NO)cc1,HDAC1,,1.3
COc1cccc(Cn2nnc3c4ccc(F)cc4c(=O)[nH]c32)c1,PARP10,,1660
Nc1ccccc1NC(=O)c1ccc(Cn2cnc3c(Nc4ccc(Cl)cc4)ncnc32)cc1,HDAC1,fluorescence,14.1
COc1ccc(N(Cc2csc(-c3ccccc3Cl)n2)C(=O)CCCCCC(=O)NO)cc1,HDAC1,,2.1
Cc1ccc(S(=O)(=O)NNc2ccc([N+](=O)[O-])cc2[N+](=O)[O-])cc1,"Polyunsaturated fatty acid 5-lipoxygenase (ALOX5, Homo sapiens, UniProt P09917)",,1330
Cc1ccc(Cn2nnc3c4cc(C)ccc4c(=O)[nH]c32)cc1,PARP10,,> 10000
COc1ccc(N(Cc2csc(-c3ccc(Cl)cc3)n2)C(=O)CCCCCC(=O)NO)cc1,HDAC1,,1
O=c1[nH]c2c(nnn2Cc2ccccc2)c2ccc(F)cc12,PARP10,,933
O=C(NO)c1ccc(Cn2cnc3c(Nc4cccc([N+](=O)[O-])c4)ncnc32)cc1,"Histone deacetylase 8 (HDAC8, Homo sapiens, UniProt Q9BY41)",,118
COc1ccc(N(Cc2csc(-c3ccc(C)cc3)n2)C(=O)CCCCCC(=O)NO)cc1,HDAC1,,0.8
O=c1[nH]c2c(nnn2C2CCCCC2)c2ccccc12,PARP10,,> 10000
